Values after ≈ are worked out from the molar mass of the structure shown. Active and inactive are the calls of the source. The calls are words filed in the database; no cut-off is given here.
Tests used:
Staphylococcus aureus = assay: Antibacterial activity against Staphylococcus aureus ATCC 12600 assessed as lowest concentration required for total inhibition by broth microdilution assay; format: functional; conditions: read-out: MIC100
Method in brief: (§1)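 Broth microdilution against the listed ATCC […] strains. The value is the lowest concentration giving total inhibition. "<" marks the lowest level tested, and ">" marks partial growth at that dilution.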

Enterococcus faecalis = assay: Antibacterial activity against Streptococcus faecalis ATCC 14506 assessed as lowest concentration required for total inhibition by broth microdilution assay; format: functional; conditions: read-out: MIC100; method in brief: as §1
Cutibacterium acnes = assay: Antibacterial activity against Corynebacterium acnes ATCC 11828 assessed as lowest concentration required for total inhibition by broth microdilution assay; format: functional; conditions: read-out: MIC100; method in brief: as §1
[1] = test system: Erysipelothrix rhusiopathiae; assay: Antibacterial activity against Erysipelothrix insidiosa ATCC 19414 assessed as lowest concentration required for total inhibition by broth microdilution assay; format: functional; conditions: read-out: MIC100; method in brief: as §1
Pasteurella multocida = assay: Antibacterial activity against Pasteurella multocida ATCC 19427 assessed as lowest concentration required for total inhibition by broth microdilution assay; format: functional; conditions: read-out: MIC100; method in brief: as §1
Candida albicans [2] = assay: Antifungal activity against Candida albicans in mouse vaginal infection model compound applied intravaginally as 2% formulation in an aqueous propylene glycol cream for 4 days bid; format: functional, organism-based; conditions: Vagina
Method in brief: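 Mice with vaginal C. albicans infection, following Wildfeuer's method. The compound was applied intravaginally as a 2% formulation in an aqueous propylene glycol cream, twice daily for 4 days. Read-out was animals cured over total number infected.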

[3] = Lipophilic-hydrophilic balance, Rm of the compound assessed as change in compound Rm to miconazole Rm by reverse-phase TLC method; format: physicochemical
Nannizzia gypsea = assay: Antifungal activity against Microsporum gypseum assessed as lowest concentration required for total inhibition broth dilution assay; format: functional; conditions: read-out: MIC100
Method in brief: (§2)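 Broth dilution against dermatophytes, C. albicans ATCC 10231 and 14053, and C. neoformans. The end point is the lowest concentration with total inhibition. "<" marks the lowest level tested, and ">" marks partial growth at that dilution.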

Epidermophyton floccosum = assay: Antifungal activity against Epidermophyton floccosum assessed as lowest concentration required for total inhibition broth dilution assay; format: functional; conditions: read-out: MIC100; method in brief: as §2
[4] = test system: Trichophyton mentagrophytes; assay: Antifungal activity against Trichophyton mentagrophytes assessed as lowest concentration required for total inhibition broth dilution assay; format: functional; conditions: read-out: MIC100; method in brief: as §2
Candida albicans [5] = assay: Antifungal activity against Candida albicans ATCC 10231 assessed as lowest concentration required for total inhibition by broth dilution assay; format: functional; conditions: read-out: MIC100; method in brief: as §2
Candida albicans [6] = assay: Antifungal activity against Candida albicans ATCC 14053 assessed as lowest concentration required for total inhibition by broth dilution assay; format: functional; conditions: read-out: MIC100; method in brief: as §2
Cryptococcus neoformans = assay: Antifungal activity against Cryptococcus neoformans assessed as lowest concentration required for total inhibition by broth dilution assay; format: functional; conditions: read-out: MIC100; method in brief: as §2
Microsporum audouinii = assay: Antifungal activity against Microsporum audouinii assessed as lowest concentration required for total inhibition broth dilution assay; format: functional; conditions: read-out: MIC100; method in brief: as §2
[7] = silicone oil-impregnated silica gel, MeCN-H2O-AcOH

Compound | MIC (Staphylococcus aureus) | MIC (Enterococcus faecalis) | MIC (Cutibacterium acnes) | MIC [1] | MIC (Pasteurella multocida) | Activity (Candida albicans [2]) | deltaRm [3, 7] | MIC (Nannizzia gypsea) | MIC (Epidermophyton floccosum) | MIC [4] | MIC (Candida albicans [5]) | MIC (Candida albicans [6]) | MIC (Cryptococcus neoformans) | MIC (Microsporum audouinii) | deltaRm ([3]; octanol/water)
CCCCCCCC(=O)SC(Cn1ccnc1)c1ccc(Cl)cc1Cl.O=C(O)C(=O)O (stereo not given) | 3 µg/mL | 30 µg/mL | 100 µg/mL | 30 µg/mL | 1 µg/mL | inactive | 0.44 | 30 µg/mL | < 0.1 µg/mL | 10 µg/mL | 10 µg/mL | 10 µg/mL | < 1 µg/mL | – | –
O=C(O)C(=O)O.O=C(OC(Cn1ccnc1)c1ccc(Cl)cc1)c1ccccc1Cl (stereo not given) | – | – | – | – | – | – | -0.49 | – | 5 µg/mL | 10 µg/mL | 100 µg/mL | 100 µg/mL | – | 50 µg/mL | –
O=C(Cc1ccc(Cl)cc1)OC(Cn1ccnc1)c1ccc(Cl)cc1.O=C(O)C(=O)O (stereo not given) | – | – | – | – | – | – | – | – | 1 µg/mL | 10 µg/mL | 50 µg/mL | 50 µg/mL | – | 10 µg/mL | -0.42
CCCCCC(=O)SC(Cn1ccnc1)c1ccc(Cl)cc1Cl.O=[N+]([O-])O (stereo not given) | – | – | – | – | – | inactive | -0.05 | 30 µg/mL | < 0.1 µg/mL | 30 µg/mL | 100 µg/mL | 30 µg/mL | 1 µg/mL | – | –
O=C(SC(Cn1ccnc1)c1ccc(Cl)cc1Cl)c1ccc(Cl)cc1.O=[N+]([O-])O (stereo not given) | 3 µg/mL | 100 µg/mL | > 100 µg/mL | > 100 µg/mL | 1 µg/mL | Active | -0.03 | 30 µg/mL | < 0.1 µg/mL | 10 µg/mL | 10 µg/mL | 10 µg/mL | < 1 µg/mL | – | –
Clc1ccc(COC(Cn2ccnc2)c2ccc(Cl)cc2Cl)c(Cl)c1 (stereo not given) [MICONAZOLE] | 1 µg/mL (≈ 2.4 µM) | 10 µg/mL (≈ 24 µM) | 10 µg/mL (≈ 24 µM) | 3 µg/mL (≈ 7.21 µM) | < 0.1 µg/mL | Active | 0 | 3 µg/mL (≈ 7.21 µM) | < 0.1 µg/mL | 3 µg/mL (≈ 7.21 µM) | 30 µg/mL (≈ 72.1 µM) | 30 µg/mL (≈ 72.1 µM) | < 0.3 µg/mL | – | –
CCOC(=S)SC(Cn1ccnc1)c1ccc(Cl)cc1Cl.O=[N+]([O-])O (stereo not given) | – | – | – | – | – | – | -0.27 | – | < 0.1 µg/mL | < 0.1 µg/mL | 50 µg/mL | 50 µg/mL | 1 µg/mL | 5 µg/mL | –
O=C(O)C(=O)O.O=C(OC(Cn1ccnc1)c1ccc(Cl)cc1Cl)c1ccc([N+](=O)[O-])cc1 (stereo not given) | – | – | – | – | – | – | -0.54 | – | 0.33 µg/mL | 10 µg/mL | > 300 µg/mL | > 300 µg/mL | – | 33 µg/mL | –
O=C(OC(Cn1ccnc1)c1ccc(Cl)cc1)c1ccc(Cl)cc1.O=[N+]([O-])O (stereo not given) | – | – | – | – | – | – | -0.31 | – | 100 µg/mL | > 100 µg/mL | > 100 µg/mL | > 100 µg/mL | 10 µg/mL | 100 µg/mL | –
O=C(O)C(=O)O.O=C(Oc1ccc(Cl)cc1)OC(Cn1ccnc1)c1ccc(Cl)cc1 (stereo not given) | – | – | – | – | – | – | -0.52 | – | 10 µg/mL | 10 µg/mL | > 100 µg/mL | > 100 µg/mL | – | 100 µg/mL | –

Source: ChEMBL document CHEMBL3244395, “Antimycotic imidazoles. 2. Synthesis and antifungal properties of esters of 1-[2-hydroxy(mercapto)-2-phenylethyl]-1H-imidazoles” (J Med Chem, 1978)
